Data published in ChEMBL document CHEMBL4428071 (J Med Chem, 2016).
Values after ≈ are worked out from the molar mass of the structure shown. Active and inactive are the calls of the source. The rule behind the calls is not given here.

Experiments:
[1] = organism: Homo sapiens; assay: Induction of apoptosis in human GIST5R cells assessed as increase in cleaved PARP levels after 24 hrs by Western blot analysis; format: functional, cell-based
Procedure, shortened: (§1)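 GIST-T1 or GIST-5R cells in DMEM with 10% FBS were exposed to serially diluted compound for 24 h. Apoptosis was assessed by western blot with PARP and GAPDH antibodies.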

[2] = organism: Homo sapiens; assay: Inhibition of TEL-fused cKIT L567P mutant (unknown origin) expressed in mouse BA/F3 cells assessed as cell growth inhibition after 72 hrs by cell titer-glo assay; format: cell-based
Procedure, shortened: (§2)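 Cells seeded at 3000 per well and exposed to serial compound dilutions for 72 h. Viability read by CellTiter-Glo luminescence and normalised to DMSO controls; mean of three independent measurements. BaF3 lines kept IL-3-free in RPMI 1640/10% FBS after retroviral transduction and puromycin selection. GIST lines grown in DMEM/10% FBS.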

[3] = target: T1, Mast/stem cell growth factor receptor Kit (Homo sapiens, UniProt P10721, T670I); assay: Inhibition of cKIT T670I mutant autophosphorylation at Y719 in human GIST-5R cells at 0.1 to 3 uM after 1 hr by Western blot analysis; format: cell-based
Procedure, shortened: (§3)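 GIST-T1 or GIST-5R cells in DMEM with 10% FBS were treated with serially diluted compound for 1 h. Cells were then lysed and analysed by western blotting.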

[4] = tested on: BaF3; assay: Induction of apoptosis in mouse BA/F3 cells harboring TEL-fused cKIT T670I mutant allografted in nu/nu mouse at 25 to 100 mg/kg, ip administered daily for 10 days by TUNEL staining based microscopic analysis; format: functional, organism-based
Procedure, shortened: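 Tumour sections from the daily-IP, 10-day BaF3-TEL-cKIT-T670I xenograft study were deparaffinised and digested with proteinase K for 15 min at RT. Peroxidase blocked in 3% H2O2/methanol. TdT reaction 1 h at 37 °C, converter-POD 30 min at 37 °C, DAB ~8 min, haematoxylin counterstain.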

[5] = tested on: GISTT1; assay: Induction of apoptosis in human GISTT1 cells assessed as increase in cleaved PARP levels after at 30 nM 24 hrs by Western blot analysis; format: functional, cell-based; procedure, shortened: as §1
[6] = tested on: Mast/stem cell growth factor receptor Kit (Homo sapiens), P10721 [D816V]; assay: Inhibition of TEL-fused cKIT D816V mutant (unknown origin) expressed in mouse BA/F3 cells assessed as cell growth inhibition after 72 hrs by cell titer-glo assay; format: cell-based; procedure, shortened: as §2
[7] = target: T2, Mast/stem cell growth factor receptor Kit (Homo sapiens, UniProt P10721); assay: Inhibition of wild type cKIT in human GIST-T1 cells assessed as downregulation of S6 phosphorylation at S235/236 after 1 hr by Western blot analysis; format: cell-based
Procedure, shortened: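 GIST-T1 cells in DMEM with 10% FBS were exposed to serially diluted compound for 1 h, then lysed. Lysates were analysed by western blot with phospho-specific antibodies against AKT (Ser473), ERK1/2 (Thr202/Tyr204) and S6 ribosomal protein (Ser235/236), each alongside its total protein.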

[8] = target: T1, Mast/stem cell growth factor receptor Kit; assay: Inhibition of His-tagged cKIT T670I mutant (544 to 935 residues) (unknown origin) expressed in Sf9 cells using Poly(4:1 Glu, Tyr) peptide as substrate after 1 hr by ADP-glo kinase assay
[9] = target: T1, Mast/stem cell growth factor receptor Kit; assay: Inhibition of cKIT T670I mutant in human GIST-5R cells assessed as downregulation of ERK phosphorylation at T202/204 after 1 hr by Western blot analysis; format: cell-based; procedure, shortened: as §3
[10] = Tmax in Sprague-Dawley rat at 1 mg/kg, iv measured up to 8 hrs post dosing; format: ADME, organism-based; details: in vivo
Procedure, shortened: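 Male Sprague-Dawley rats, 8 weeks old, fasted overnight, dosed at 1 mg/kg iv from a 1 mg/mL stock in 5% DMSO/40% PEG400/55% saline. About 0.2 mL jugular blood taken into heparin at 1 min to 8 h. Plasma held at -80 °C until analysis. n = 3, mean reported.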

[11] = tested on: BaF3; assay: Antitumor activity against TEL-fused cKIT T670I mutant expressing mouse BA/F3 cells allografted in nu/nu mouse assessed as tumor growth inhibition at 25 mg/kg, ip administered daily for 10 days; format: functional; details: 240 h, read-out: TGI
Procedure, shortened: (§4)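 Female nu/nu mice, 5 weeks old at purchase, given 1 million BaF3-TEL-cKIT-T670I cells in PBS/Matrigel 1:1 subcutaneously on the right flank. At tumour volume 200–400 mm3, randomised into groups of 7 and dosed IP daily for 10 days (25, 50, 100 mg/kg/d or vehicle: 0.5% methylcellulose/0.4% Tween80 in water). Tumour volume (W2×L/2) and body weight recorded daily.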

[12] = Solubility of the compound in pure water; format: physicochemical
Procedure, shortened: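 Solubility measured in PBS pH 7.4 and in pure water, reported as µg/mL.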

[13] = AUC (0 to t) in Sprague-Dawley rat at 1 mg/kg, iv measured up to 8 hrs post dosing; format: ADME, organism-based; design: time < 8 hr, dose 1 mg/kg, route intravenous; details: in vivo
Procedure, shortened: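 Male Sprague-Dawley rats, 8 weeks old, fasted overnight; iv dosing from a 1 mg/mL solution in 5% DMSO/40% PEG400/55% saline. Jugular-vein blood (~0.2 mL, heparinised) taken at 1, 5, 15, 30 min and 1, 2, 4, 6, 8 h; plasma held at -80 °C until analysis; n=3.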

[14] = target: Epithelial discoidin domain-containing receptor 1 (Homo sapiens) (UniProt Q08345); assay: Inhibition of partial length human DDR1 expressed in bacterial expression system assessed as activity remaining at 1 uM by kinome scan assay
[15] = tested on: GISTT1; assay: Induction of apoptosis in human GISTT1 cells assessed as increase in cleaved PARP levels after 24 hrs by Western blot analysis; format: functional, cell-based; procedure, shortened: as §1
[16] = tested on: Mast/stem cell growth factor receptor Kit (Homo sapiens), P10721 [N822K]; assay: Inhibition of TEL-fused cKIT N822K mutant (unknown origin) expressed in mouse BA/F3 cells assessed as cell growth inhibition after 72 hrs by cell titer-glo assay; format: cell-based; procedure, shortened: as §2
[17] = target: T2, Mast/stem cell growth factor receptor Kit; assay: Inhibition of TEL-fused cKIT (unknown origin) expressed in mouse BA/F3 cells assessed as cell growth inhibition after 72 hrs by cell titer-glo assay; format: cell-based
[18] = tested on: BaF3; assay: Antitumor activity against TEL-fused cKIT T670I mutant expressing mouse BA/F3 cells allografted in nu/nu mouse assessed as tumor growth inhibition at 100 mg/kg/day, ip administered daily for 10 days; format: functional; details: 240 h, read-out: TGI; procedure, shortened: as §4

T1 sequence (P10721 26-976 T670I limits assumed): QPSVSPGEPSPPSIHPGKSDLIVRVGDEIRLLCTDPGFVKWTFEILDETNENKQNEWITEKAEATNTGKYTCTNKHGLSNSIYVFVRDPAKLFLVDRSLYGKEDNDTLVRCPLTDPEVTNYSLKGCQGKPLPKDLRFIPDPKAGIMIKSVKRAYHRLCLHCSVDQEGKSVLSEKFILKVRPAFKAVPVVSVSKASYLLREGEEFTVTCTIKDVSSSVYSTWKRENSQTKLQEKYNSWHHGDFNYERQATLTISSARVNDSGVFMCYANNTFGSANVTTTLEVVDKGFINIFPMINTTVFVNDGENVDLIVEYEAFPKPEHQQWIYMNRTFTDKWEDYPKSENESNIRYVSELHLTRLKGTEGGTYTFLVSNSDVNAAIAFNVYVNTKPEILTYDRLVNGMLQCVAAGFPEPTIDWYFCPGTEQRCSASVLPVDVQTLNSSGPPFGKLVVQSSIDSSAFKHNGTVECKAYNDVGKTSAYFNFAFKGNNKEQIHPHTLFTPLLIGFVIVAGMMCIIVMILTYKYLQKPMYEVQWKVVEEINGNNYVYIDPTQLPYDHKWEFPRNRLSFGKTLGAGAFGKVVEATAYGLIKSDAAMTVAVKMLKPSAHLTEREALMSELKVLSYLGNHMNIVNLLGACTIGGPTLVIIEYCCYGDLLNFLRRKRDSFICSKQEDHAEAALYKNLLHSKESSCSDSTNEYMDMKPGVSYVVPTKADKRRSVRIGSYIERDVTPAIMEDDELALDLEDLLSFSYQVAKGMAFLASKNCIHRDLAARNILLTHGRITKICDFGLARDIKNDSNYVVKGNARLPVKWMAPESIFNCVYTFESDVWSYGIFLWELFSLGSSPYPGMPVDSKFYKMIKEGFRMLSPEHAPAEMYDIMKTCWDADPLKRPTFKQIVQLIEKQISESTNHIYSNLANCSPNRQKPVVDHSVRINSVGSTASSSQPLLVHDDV
T2 sequence (P10721 whole entry): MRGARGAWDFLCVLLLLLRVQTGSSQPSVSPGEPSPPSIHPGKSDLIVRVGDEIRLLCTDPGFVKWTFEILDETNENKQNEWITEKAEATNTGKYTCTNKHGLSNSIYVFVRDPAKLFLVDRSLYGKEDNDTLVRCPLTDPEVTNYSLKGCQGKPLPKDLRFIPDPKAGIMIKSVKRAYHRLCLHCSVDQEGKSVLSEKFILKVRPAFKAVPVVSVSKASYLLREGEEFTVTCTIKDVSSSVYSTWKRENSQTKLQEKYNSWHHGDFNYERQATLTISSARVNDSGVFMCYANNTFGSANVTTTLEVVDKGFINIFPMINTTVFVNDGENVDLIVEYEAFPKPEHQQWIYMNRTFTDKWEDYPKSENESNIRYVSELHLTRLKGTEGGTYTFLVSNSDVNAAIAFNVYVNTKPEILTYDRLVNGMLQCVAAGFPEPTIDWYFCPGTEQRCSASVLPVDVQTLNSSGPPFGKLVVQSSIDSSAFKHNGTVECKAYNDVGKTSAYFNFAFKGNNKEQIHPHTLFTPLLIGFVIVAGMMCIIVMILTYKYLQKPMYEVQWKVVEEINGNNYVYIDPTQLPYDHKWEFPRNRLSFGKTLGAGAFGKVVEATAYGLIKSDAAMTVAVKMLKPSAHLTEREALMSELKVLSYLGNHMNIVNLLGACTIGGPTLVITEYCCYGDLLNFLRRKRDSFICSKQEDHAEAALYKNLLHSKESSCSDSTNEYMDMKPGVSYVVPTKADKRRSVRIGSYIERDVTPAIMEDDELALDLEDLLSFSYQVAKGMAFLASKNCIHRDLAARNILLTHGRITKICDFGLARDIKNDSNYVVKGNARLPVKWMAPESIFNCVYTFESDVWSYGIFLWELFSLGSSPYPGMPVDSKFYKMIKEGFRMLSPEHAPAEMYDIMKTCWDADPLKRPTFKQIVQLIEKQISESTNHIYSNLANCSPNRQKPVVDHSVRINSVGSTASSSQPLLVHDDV
Mast/stem cell growth factor receptor Kit (Homo sapiens), P10721 [N822K], sequence (P10721 whole entry N822K, the tested form may be a part): as the sequence (P10721 whole entry) above, with N822K counted along it
Epithelial discoidin domain-containing receptor 1 (Homo sapiens), sequence (Q08345 whole entry, the tested form may be a part): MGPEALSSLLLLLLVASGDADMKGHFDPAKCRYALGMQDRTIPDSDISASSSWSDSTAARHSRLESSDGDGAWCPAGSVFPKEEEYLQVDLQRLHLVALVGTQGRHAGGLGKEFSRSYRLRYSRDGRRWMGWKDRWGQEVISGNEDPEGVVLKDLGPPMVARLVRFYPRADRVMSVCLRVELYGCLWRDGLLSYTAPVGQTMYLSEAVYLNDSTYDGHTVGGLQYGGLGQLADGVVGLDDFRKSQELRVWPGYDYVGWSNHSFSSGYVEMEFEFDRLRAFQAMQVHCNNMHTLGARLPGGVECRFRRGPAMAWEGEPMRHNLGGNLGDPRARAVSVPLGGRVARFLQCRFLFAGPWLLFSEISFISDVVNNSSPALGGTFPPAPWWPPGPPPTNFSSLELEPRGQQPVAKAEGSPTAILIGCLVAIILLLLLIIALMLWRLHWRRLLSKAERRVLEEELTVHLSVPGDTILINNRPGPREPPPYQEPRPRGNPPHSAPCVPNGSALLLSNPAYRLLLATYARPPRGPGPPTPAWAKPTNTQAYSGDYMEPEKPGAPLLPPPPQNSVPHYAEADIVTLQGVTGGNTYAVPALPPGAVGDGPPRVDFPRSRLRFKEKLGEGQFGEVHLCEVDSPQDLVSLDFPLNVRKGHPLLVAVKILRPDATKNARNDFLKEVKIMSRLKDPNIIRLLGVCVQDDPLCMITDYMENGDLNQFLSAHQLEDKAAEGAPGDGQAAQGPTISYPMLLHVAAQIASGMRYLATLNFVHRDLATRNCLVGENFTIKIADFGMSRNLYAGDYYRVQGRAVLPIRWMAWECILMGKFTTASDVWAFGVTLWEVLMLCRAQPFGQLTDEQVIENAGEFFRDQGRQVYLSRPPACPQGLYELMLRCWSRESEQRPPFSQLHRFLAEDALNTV
Mast/stem cell growth factor receptor Kit (Homo sapiens), P10721 [D816V], sequence (P10721 whole entry D816V, the tested form may be a part): as the sequence (P10721 whole entry) above, with D816V counted along it

CCC(=O)NCC1CCN(c2ccc(NC(=O)Nc3cccc(Oc4ccnc5cc(OC)c(OC)cc45)c3)cc2C(F)(F)F)CC1
Activity [1]: Dose-dependent effect
GI50 [2]: 23 nM
EC50 [3]: < 100 nM
Activity [4]: Active
Activity [5]: Active
GI50 [6]: 670 nM
EC50 [7]: < 100 nM
IC50 [8]: 99 nM
EC50 [9]: < 100 nM
Tmax [10]: 1.02 min
inhibition in vivo at 25 mg/kg [11]: 18.3%
solubility [12]: 78 µM (≈ 50.8 µg/mL)
AUCt [13]: 377 ng·h/mL
Activity [14]: < 1%
Activity [15]: Dose-dependent effect
GI50 [16]: 40 nM
GI50 [17]: 57 nM
inhibition in vivo at 100 mg/kg/day [18]: 47.7%
